Results from different studies.
Lines come from different studies, so protocols differ.
CSF1R autoinhibited: Macrophage colony-stimulating factor 1 receptor, autoinhibited (CSF1R, Homo sapiens, UniProt P07333)
CSF1R: Macrophage colony-stimulating factor 1 receptor (CSF1R, Homo sapiens, UniProt P07333)

CN(C)c1nccc(-c2cnn3ncccc23)n1 — remaining binding (CSF1R autoinhibited; binding; 1 µM): 100%
CO[C@@H](C)c1c(Nc2ccc([C@@H](N(C)C(=O)C3CCS(=O)(=O)CC3)C(F)(F)F)cc2)cnc2cc(Cl)nn12 — remaining binding (CSF1R; cell-free assay, competition with immobilised ligand; 1 µM): 72%
Cc1nc(NC(=O)N2CCC[C@H]2C(N)=O)sc1-c1ccnc(C(C)(C)C(F)(F)F)c1 — remaining binding (CSF1R autoinhibited; binding, competition with immobilised ligand; 10 µM): 98%
O=C(Nc1c[nH]nc1C(=O)NC1CCNCC1)c1cc(F)cc(F)c1 — remaining binding (CSF1R autoinhibited; binding, competition with immobilised ligand; 1 µM): 90%
COc1ncc2cc3ccccc3nc2c1C#N — remaining binding (CSF1R autoinhibited; cell-free assay, competition with immobilised ligand; 5 µM): 97%
CN(c1nccc(-c2cnn3ncccc23)n1)C1CC1 — remaining binding (CSF1R; binding; 1 µM): 88%
COc1cnc(Nc2cccc(S(N)(=O)=O)c2)nc1N1CCN(c2ccccc2)C(=O)C1 — remaining binding (CSF1R; binding, competition with immobilised ligand; 1 µM): 100%
CCC(=O)N[C@H]1CC[C@@H](C(=O)N(C)c2ccc(-c3nc4ccccc4o3)cc2)C1 — remaining binding (CSF1R autoinhibited; cell-free assay, competition with immobilised ligand; 1 µM): 56%
FC(F)(F)Oc1cccc(-c2cnc3ccc(-c4ccncc4)nn23)c1 — remaining binding (CSF1R; cell-free assay, competition with immobilised ligand; 5 µM): 59%
C[C@@H]1CCN(c2nccc(-c3cnn4ncccc34)n2)C1 — remaining binding (CSF1R autoinhibited; binding; 1 µM): 78%
O=C(Nc1ccc(Oc2ccc(F)cc2)cc1)N1CCc2ncccc2[C@H]1c1ccc(F)cc1 — remaining binding (CSF1R autoinhibited; cell-free assay, competition with immobilised ligand; 1 µM): 95%
CC1CCCN1c1nccc(-c2cnn3ncccc23)n1 (stereo not shown) — remaining binding (CSF1R autoinhibited; binding; 1 µM): 99%
CC(=O)N1CCC(c2ccc(C(=O)NC3=NCCN3)cc2C(F)(F)F)CC1 — remaining binding (CSF1R; cell-free assay, competition with immobilised ligand; 1 µM): 100%
C[C@@H](c1ccc(-n2cnc3c(N)ncnc32)cc1)N1CCc2nn(C)c(Cc3ccccc3)c2C1=O — remaining binding (CSF1R; binding, competition with immobilised ligand; 0.1 µM): 100%
COc1ccc2c(O[C@@H]3C[C@H]4C(=O)N[C@]5(C(=O)O)CC5/C=C\CCCCC[C@H](NC(=O)OC5CCCC5)C(=O)N4C3)cc(-c3csc(NC(=O)C(C)C)n3)nc2c1C (stereo partly shown) — remaining binding (CSF1R; cell-free assay, competition with immobilised ligand; 1 µM): 71%
O=C(NCCCN1CCOCC1)c1ccc(Nc2nccc(-c3cc4ccccc4s3)n2)cc1 — remaining binding (CSF1R; binding, competition with immobilised ligand; 1 µM): 50%
CCS(=O)(=O)c1cc2cc(C[C@@](O)(CC(C)(C)c3ccc(F)cc3C(N)=O)C(F)(F)F)[nH]c2cn1 — remaining binding (CSF1R; cell-free assay, competition with immobilised ligand; 1 µM): 100%
N[C@@H]1CCN(c2nccc(-c3cnn4ncccc34)n2)C1 — remaining binding (CSF1R autoinhibited; binding; 1 µM): 100%
O=C(c1ccc(Nc2nccc(-c3cc4ccccc4s3)n2)cc1)N1CCC(N2CCCC2)CC1 — remaining binding (CSF1R; binding, competition with immobilised ligand; 1 µM): 42%
